# Most compounds without a hit are left out; they make up all but 3.5% or so of the library.
# MrgX1 allo act: human MrgX1 positive allosteric modulation, primary screen; AID 588675; actives 0.63% (n = 310,000); B-score at 10 µM; Q96LB2; MrgX1-HEK293, Fluo-4 calcium flux, FDSS; hits give high values;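 active = plate-corrected calcium response at least 3 library SD above typical, normal starting fluorescence, not activating the receptor alone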;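 note: compound read alongside a low EC10 to EC30 dose of BAM8-22 agonist; peak minus trough fluorescence over baseline measured at the second addition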
# Target sequence (Q96LB2 whole entry, looked up): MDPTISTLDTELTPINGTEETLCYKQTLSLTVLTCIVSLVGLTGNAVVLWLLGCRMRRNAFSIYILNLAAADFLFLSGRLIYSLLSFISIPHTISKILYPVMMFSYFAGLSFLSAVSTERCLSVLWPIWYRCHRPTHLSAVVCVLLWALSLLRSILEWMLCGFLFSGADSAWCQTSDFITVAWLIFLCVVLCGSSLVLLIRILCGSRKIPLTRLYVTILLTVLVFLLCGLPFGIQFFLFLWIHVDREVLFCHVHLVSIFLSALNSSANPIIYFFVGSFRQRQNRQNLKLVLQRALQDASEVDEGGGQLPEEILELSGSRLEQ
# RGS4 act: potentiators or activators of RGS4 | actives 0.92% (n = 310,000) | AID 463111 | HEK293 M3R/inducible RGS4, carbachol calcium flux Fluo4; hits give low values | B-score at 10 µM;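 active = B-score of the integrated calcium signal more than 4 SD below the library mean, with starting fluorescence not abnormally high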;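 note: negative B-score means reduced calcium response which marks RGS4 activation or potentiation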
#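 Material: M3R-expressing HEK293 line, RGS4 induced by doxycycline | Schedule: Overnight RGS4 induction, 30 min dye load 37 °C, 20 min compound RT | Measured by: Fluo4 fluorescence kinetic imaging of calcium | Read-out: Integrated calcium ratio converted to B score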
# MrgX1 antag: human MrgX1 receptor antagonism, primary screen. Q96LB2. MRGX1-HEK293 calcium flux, Fluo-4, BAM8-22 antagonism; hits give low values. B-score at 10 µM. actives 1.3% (n = 310,000);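 active = calcium-response B-score plate-corrected more than 3 library SD below zero, starting fluorescence within 5 deviations, no agonist response on first addition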;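 note: peak minus trough fluorescence over baseline after final BAM8-22 challenge near maximal dose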
# MrgX1 ag: activates human MrgX1 receptor signaling. Q96LB2. MrgX1-HEK293 cells, Fluo-4 calcium fluorescence, agonist mode; hits give high values. B-score at 10 µM. actives 0.44% (n = 310,000). AID 588627;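 active = calcium response B-score plate-corrected fluorescence ratio at least 3 library SD, with starting fluorescence B-score inside 5 SD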
#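 System: HEK293 cells stably expressing human MrgX1 receptor; Dosing: test compound in the initial addition of three; Schedule: overnight plating, then 30 min 37 °C plus 30 min room-temperature dye loading; Detection: kinetic calcium dye fluorescence, Fluo-4 NW; Controls: per-plate positive and negative controls for Z′ factor.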
# RGS4 block: inhibitors of human RGS4; HEK293 M3R/RGS4 inducible, Fluo-4 calcium flux; hits give high values; triggered by carbachol at its EC20; B-score at 10 µM; actives 0.45% (n = 310,000); AID 463165;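 active = B-score, a plate-corrected calcium signal, over three deviations above library mean, with baseline fluorescence within five deviations of library mean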;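 note: RGS4 expression induced by doxycycline in cells with stable M3 receptor; B-score is computed from the integrated fluorescence ratio over baseline after carbachol; higher B-score means a larger calcium signal and so more RGS4 inhibition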
# Target sequence (P49798 whole entry, looked up): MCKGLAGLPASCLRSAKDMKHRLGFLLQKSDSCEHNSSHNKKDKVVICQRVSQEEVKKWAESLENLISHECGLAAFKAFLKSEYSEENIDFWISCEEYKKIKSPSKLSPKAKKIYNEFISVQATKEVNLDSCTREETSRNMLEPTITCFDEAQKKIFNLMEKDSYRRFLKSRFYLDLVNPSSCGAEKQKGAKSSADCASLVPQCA
# MrgX1 ant reconf: confirmation of human MrgX1 receptor antagonists; MrgX1-HEK293, BAM8-22 calcium flux, Fluo-4; hits give low values; shares compounds with MrgX1 antag; remaining BAM8-22 calcium response % of control (hits give low values), % at 10 µM; actives 19% (n = 2,300);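 active = remaining agonist calcium response no higher than 100% minus 3 SD of agonist-only control wells, with starting fluorescence near control levels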;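 note: agonist BAM8-22 given at a near maximal EC90 to ECmax level; peak minus minimum fluorescence divided by baseline after agonist addition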
# HEK293 Ca flux: activity in parental HEK293 cells lacking MrgX1; shares compounds with MrgX1 antag; Fluo-4 calcium fluorescence, FDSS; fluorescence ratio F(max-min)/F0 at 10 µM; actives 2% (n = 4,000); AID 624111;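 active = duplicate-averaged calcium fluorescence ratio at least three times the standard deviation of buffer wells, a nonspecific response in parental cells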
# HEK293 Ca counter: MrgX1 allosteric activator counter-screen hit in parental HEK293 cells; AID 624114; shares compounds with MrgX1 antag; actives 0.4% (n = 4,000); parental HEK293 calcium flux, Fluo-4 fluorescence ratio; hits give high values; fluorescence ratio F(max-min)/F0 at 10 µM;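 active = calcium fluorescence ratio, averaged over duplicates, at least 3 SD of the buffer-well ratio, meaning a nonspecific response in receptor-free cells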;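 note: untransfected parental HEK293 lacking MrgX1 used as counterscreen for MrgX1 allosteric activators; fluorescence change taken during the second addition on a kinetic imager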
# HEK293 Ca cntr2: activity in parental HEK293 cells lacking MrgX1 receptor; shares compounds with MrgX1 antag; actives 8.7% (n = 4,000); Fluo-4 calcium fluorescence (FDSS); hits give high values; fluorescence ratio F(max-min)/F0 at 10 µM;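 active = calcium fluorescence ratio at least three times the spread of buffer wells, meaning a non-specific response in parental cells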
# Starred values were filed as active, the others as inactive; i = inactive; . = no result given.
SMILES,MrgX1 allo act,RGS4 act,MrgX1 antag,MrgX1 ag,RGS4 block,MrgX1 ant reconf,HEK293 Ca flux,HEK293 Ca counter,HEK293 Ca cntr2
Cc1cccc(C(=O)NCC(=O)N2CCN(S(=O)(=O)c3ccccc3)CC2)c1,i,i,-4.57*,i,i,i,i,i,i
CCN1CCN(S(=O)(=O)c2ccc(C(=O)Nc3sc4c(c3C(N)=O)CCN(CC)C4)cc2)CC1,i,i,-9.42*,i,i,i,i,i,i
CC(C)Oc1ccc(C(=O)Nc2nnc(SCC(=O)N3CCOCC3)s2)cc1,i,i,-4.9*,i,i,i,i,i,i
CCCOC(=O)c1c(NC(=O)/C=C/c2cnn(C)c2C)sc(C(=O)OC)c1C,i,i,i,i,i,.,.,.,.
C/C(=N\NC(=S)NCCc1ccccc1)c1ccc(O)cc1O,i,i,i,i,i,.,.,.,.
CCN1C(=O)C(NC(C)=O)c2cc(OC)ccc21 (centres undefined),i,i,i,i,i,.,.,.,.
CCOc1ccc(-c2c(C(=O)N/N=C/c3ccc(O)cc3)nnn2-c2nonc2N)cc1,i,i,i,i,i,.,.,.,.
CSc1nc2c(c(-c3ccccc3)c1C#N)CCC2,i,i,-6.5*,i,i,i,i,i,i
CC(=O)NC1C(=O)N(CCN2CCOCC2)c2ccc(Br)cc21 (centres undefined),i,i,-9.32*,i,i,i,i,i,47.1*
O=S1(=O)CCOCCN1Cc1ccc(Cl)cc1Cl,i,i,i,i,i,.,.,.,.
COc1ccc(Nc2oc(-c3ccc(OC)cc3)nc2C#N)cc1,i,i,-5.77*,i,i,i,i,i,i
CC1CCc2[nH]c3ccc(C(=O)N4CCCC(C(F)(F)F)C4)cc3c2C1 (centres undefined),i,i,-4.65*,i,i,i,i,i,i
COc1ccc(C)cc1N(CC(=O)Nc1ccc(S(=O)(=O)N2CCOCC2)cc1)S(C)(=O)=O,i,i,-5.22*,i,i,i,i,i,i
Cc1cc(C)cc(NC(=S)N2CCC(NC(=O)c3ccco3)CC2)c1,i,i,i,i,i,.,.,.,.
C=CCCC(=O)N1CCC(n2nccc2NC(=O)c2ccccc2C)CC1,i,i,i,i,i,.,.,.,.
COc1ccc(C(=O)N2CCN(c3ccccc3OC)CC2)cc1,i,i,i,i,i,.,.,.,.
CCC1CCCCN1C(=O)N[C@@H](Cc1ccccc1)C(=O)O (some centres undefined),i,i,-4.96*,i,i,i,i,i,i
CCCCN(C)C(=S)Nc1ccc(Oc2ccccc2)cc1,i,i,-6.33*,i,i,i,i,i,i
Cc1ccc(NC2=NC(c3ccc(F)cc3)n3c(nc(C)cc3=O)N2)c(C)c1 (centres undefined),i,i,i,i,i,.,.,.,.
CC12CCC(=O)N1C(C(=O)Nc1nc(-c3ccc(F)c(F)c3)cs1)CS2 (centres undefined),i,i,i,i,i,.,.,.,.
COc1ccc(-c2nn(-c3ccccc3)cc2N)cc1,i,i,i,i,i,.,.,.,.
O=C(CSc1nc2ccccc2[nH]1)c1c[nH]c2ccccc12,i,i,-5.66*,i,i,i,i,i,i
Cc1ccc(O)c(NC(=S)NC(=O)Cc2ccc(Cl)cc2)c1,i,-7.53*,-23.6*,i,i,26.9%*,i,i,i

# Screens (PubChem BioAssay)
